Measured values as given in ChEMBL document CHEMBL5724801, “EUbOPEN Chemogenomics Library - Multiplex” (2024).
“And” between values parts separate entries of the source, which are not always exact repeats. Equal entries are not always repeated.

Tested on: HEK-293T
Assay: Multiplex assay against HEK293T
Assay type: toxicity, cell-based
Settings: human
In short: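 Tubulin, mitochondrial-mass and membrane-permeability phenotypes are per cents of healthy-nucleus cells. Cells were gated by CellPathfinder machine learning into Hoechst high-intensity objects or normal cells, normal cells into healthy, pyknosed or fragmented nuclei, and pyknosed cells into mitotic or apoptotic. Before that, live cells stained at seeding with Hoechst33342, BioTracker Green Microtubule Cytoskeleton Dye, MitoTracker Red and Annexin V Alexa Fluor 680 were imaged on a CQ1 microscope at 37°C and 5% CO2 after compound addition.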

[1] = 12 h, 1 µM, compound concentration 1 uM
[2] = 12 h, 10 µM, compound concentration 10 uM
[3] = 24 h, 1 µM, compound concentration 1 uM
[4] = 24 h, 10 µM, compound concentration 10 uM
[5] = 48 h, 1 µM, compound concentration 1 uM
[6] = 48 h, 10 µM, compound concentration 10 uM

For `CCCn1c(=O)c2[nH]c(C3CCCC3)nc2n(CCC)c1=O` [1,3-DIPROPYL-8-CYCLOPENTYLXANTHINE [DPCPX]], the “Population Apoptotic (%)” value [1] was 35% and 54%, the “Population Fragmented Nuclei (%)” value [1] was 7% and 3% and the “Population Healthy Nuclei (%)” value [1] was 79% and 81%. For the same compound, the “Population Hoechst High Intensity Objects (%)” value [1] was 6% and 3%, the “Population Membrane Permeable-Phenotype (%)” value [1] was 0% and the “Population Mitochondria Different-Phenotype (%)” value [1] was 44% and 52%. For the same compound, the “Population Mitotic Cells (%)” value [1] was 64% and 45%, the “Population Normal (%)” value [1] was 93% and 96% and the “Population Pyknosed Nuclei (%)” value [1] was 12% and 14%. For the same compound, the “Population Tubulin-Different-Phenotype (%)” value [1] was 32% and 15%, the “Total Cell Count” value [1] was 443 and 361 and the “Population Apoptotic (%)” value [2] was 60% and 54%. For the same compound, the “Population Fragmented Nuclei (%)” value [2] was 12% and 7%, the “Population Healthy Nuclei (%)” value [2] was 68% and 75% and the “Population Membrane Permeable-Phenotype (%)” value [2] was 0%. For the same compound, the “Population Mitochondria Different-Phenotype (%)” value [2] was 58% and 68%, the “Population Mitotic Cells (%)” value [2] was 39% and 45% and the “Population Normal (%)” value [2] was 94% and 81%. For the same compound, the “Population Pyknosed Nuclei (%)” value [2] was 19% and 16%, the “Population Tubulin-Different-Phenotype (%)” value [2] was 51% and 45% and the “Total Cell Count” value [2] was 295 and 337. For the same compound, the “Population Apoptotic (%)” value [3] was 26% and 28%, the “Population Fragmented Nuclei (%)” value [3] was 8% and 7% and the “Population Healthy Nuclei (%)” value [3] was 78% and 82%. For the same compound, the “Population Hoechst High Intensity Objects (%)” value [3] was 4% and 3%, the “Population Membrane Permeable-Phenotype (%)” value [3] was 1% and 0% and the “Population Mitochondria Different-Phenotype (%)” value [3] was 25% and 45%. The “Population Mitotic Cells (%)” value [3] was 73% and 71%, the “Population Normal (%)” value [3] was 95% and 96% and the “Population Pyknosed Nuclei (%)” value [3] was 13% and 10%. The “Population Tubulin-Different-Phenotype (%)” value [3] was 20% and 19%, the “Total Cell Count” value [3] was 610 and 403 and the “Population Apoptotic (%)” value [4] was 50% and 41%. For the same compound, the “Population Fragmented Nuclei (%)” value [4] was 8% and 7%, the “Population Healthy Nuclei (%)” value [4] was 76% and 79% and the “Population Membrane Permeable-Phenotype (%)” value [4] was 0%. The “Population Mitochondria Different-Phenotype (%)” value [4] was 43% and 55%, the “Population Mitotic Cells (%)” value [4] was 50% and 58% and the “Population Normal (%)” value [4] was 95% and 84%. For the same compound, the “Population Pyknosed Nuclei (%)” value [4] was 14% and 13%, the “Population Tubulin-Different-Phenotype (%)” value [4] was 40% and 31% and the “Total Cell Count” value [4] was 379 and 411. For the same compound, the “Population Apoptotic (%)” value [5] was 33% and 39%, the “Population Fragmented Nuclei (%)” value [5] was 11% and 14% and the “Population Healthy Nuclei (%)” value [5] was 81% and 80%. For the same compound, the “Population Hoechst High Intensity Objects (%)” value [5] was 1% and 3%, the “Population Membrane Permeable-Phenotype (%)” value [5] was 1% and 0% and the “Population Mitochondria Different-Phenotype (%)” value [5] was 17% and 22%. The “Population Mitotic Cells (%)” value [5] was 66% and 60%, the “Population Normal (%)” value [5] was 98% and 96% and the “Population Pyknosed Nuclei (%)” value [5] was 7% and 5%. For the same compound, the “Population Tubulin-Different-Phenotype (%)” value [5] was 17% and 13%, the “Total Cell Count” value [5] was 957 and 593 and the “Population Apoptotic (%)” value [6] was 29% and 45%. The “Population Fragmented Nuclei (%)” value [6] was 14%, the “Population Healthy Nuclei (%)” value [6] was 76% and 75% and the “Population Hoechst High Intensity Objects (%)” value [6] was 3% and 7%. For the same compound, the “Population Membrane Permeable-Phenotype (%)” value [6] was 1% and 0%, the “Population Mitochondria Different-Phenotype (%)” value [6] was 37% and 36% and the “Population Mitotic Cells (%)” value [6] was 70% and 54%. For the same compound, the “Population Normal (%)” value [6] was 96% and 92%, the “Population Pyknosed Nuclei (%)” value [6] was 8% and 10% and the “Population Tubulin-Different-Phenotype (%)” value [6] was 30% and 23%. The “Total Cell Count” value [6] was 511 and 516.
For `Cc1ccc(OCC(O)C(C)NC(C)C)c2c1CCC2.Cl` (centres undefined), the “Population Apoptotic (%)” value [1] was 34% and 45%, the “Population Fragmented Nuclei (%)” value [1] was 6% and 5% and the “Population Healthy Nuclei (%)” value [1] was 81% and 84%. The “Population Hoechst High Intensity Objects (%)” value [1] was 5%, the “Population Membrane Permeable-Phenotype (%)” value [1] was 0% and the “Population Mitochondria Different-Phenotype (%)” value [1] was 54% and 65%. The “Population Mitotic Cells (%)” value [1] was 65% and 54%, the “Population Normal (%)” value [1] was 94% and the “Population Pyknosed Nuclei (%)” value [1] was 12% and 10%. The “Population Tubulin-Different-Phenotype (%)” value [1] was 40% and 22%, the “Total Cell Count” value [1] was 409 and 360 and the “Population Apoptotic (%)” value [2] was 43%. For the same compound, the “Population Fragmented Nuclei (%)” value [2] was 7% and 9%, the “Population Healthy Nuclei (%)” value [2] was 67% and 76% and the “Population Membrane Permeable-Phenotype (%)” value [2] was 0%. The “Population Mitochondria Different-Phenotype (%)” value [2] was 66% and 79%, the “Population Mitotic Cells (%)” value [2] was 56% and the “Population Normal (%)” value [2] was 96% and 81%. For the same compound, the “Population Pyknosed Nuclei (%)” value [2] was 25% and 14%, the “Population Tubulin-Different-Phenotype (%)” value [2] was 61% and 59% and the “Total Cell Count” value [2] was 247 and 323. The “Population Apoptotic (%)” value [3] was 35% and 28%, the “Population Fragmented Nuclei (%)” value [3] was 6% and 7% and the “Population Healthy Nuclei (%)” value [3] was 80% and 83%. For the same compound, the “Population Hoechst High Intensity Objects (%)” value [3] was 3% and 4%, the “Population Membrane Permeable-Phenotype (%)” value [3] was 0% and the “Population Mitochondria Different-Phenotype (%)” value [3] was 38% and 45%. For the same compound, the “Population Mitotic Cells (%)” value [3] was 64% and 71%, the “Population Normal (%)” value [3] was 96% and 95% and the “Population Pyknosed Nuclei (%)” value [3] was 12% and 9%. For the same compound, the “Population Tubulin-Different-Phenotype (%)” value [3] was 25% and 17%, the “Total Cell Count” value [3] was 548 and 444 and the “Population Apoptotic (%)” value [4] was 46% and 50%. For the same compound, the “Population Fragmented Nuclei (%)” value [4] was 11% and 9%, the “Population Healthy Nuclei (%)” value [4] was 71% and 78% and the “Population Hoechst High Intensity Objects (%)” value [4] was 5% and 11%. The “Population Membrane Permeable-Phenotype (%)” value [4] was 1% and 0%, the “Population Mitochondria Different-Phenotype (%)” value [4] was 53% and 60% and the “Population Mitotic Cells (%)” value [4] was 53% and 50%. The “Population Normal (%)” value [4] was 94% and 88%, the “Population Pyknosed Nuclei (%)” value [4] was 17% and 11% and the “Population Tubulin-Different-Phenotype (%)” value [4] was 47%. For the same compound, the “Total Cell Count” value [4] was 334 and 399, the “Population Apoptotic (%)” value [5] was 24% and 26% and the “Population Fragmented Nuclei (%)” value [5] was 12% and 11%. The “Population Healthy Nuclei (%)” value [5] was 79% and 81%, the “Population Hoechst High Intensity Objects (%)” value [5] was 3% and 1% and the “Population Membrane Permeable-Phenotype (%)” value [5] was 0%. The “Population Mitochondria Different-Phenotype (%)” value [5] was 28% and 27%, the “Population Mitotic Cells (%)” value [5] was 75% and 73% and the “Population Normal (%)” value [5] was 96% and 98%. The “Population Pyknosed Nuclei (%)” value [5] was 8% and 7%, the “Population Tubulin-Different-Phenotype (%)” value [5] was 14% and the “Total Cell Count” value [5] was 804 and 660. For the same compound, the “Population Apoptotic (%)” value [6] was 40% and 34%, the “Population Fragmented Nuclei (%)” value [6] was 10% and 11% and the “Population Healthy Nuclei (%)” value [6] was 74% and 80%. For the same compound, the “Population Hoechst High Intensity Objects (%)” value [6] was 5%, the “Population Membrane Permeable-Phenotype (%)” value [6] was 0% and 1% and the “Population Mitochondria Different-Phenotype (%)” value [6] was 48% and 39%. The “Population Mitotic Cells (%)” value [6] was 59% and 66%, the “Population Normal (%)” value [6] was 94% and the “Population Pyknosed Nuclei (%)” value [6] was 14% and 8%. The “Population Tubulin-Different-Phenotype (%)” value [6] was 43% and 41% and the “Total Cell Count” value [6] was 435 and 611.
